# Published values pooled from the literature.
# Compare with care: the assays were run in different laboratories.
# SIRT3: NAD-dependent protein deacetylase sirtuin-3, mitochondrial (SIRT3, Homo sapiens, UniProt Q9NTG7)
# PTGS1: Prostaglandin G/H synthase 1 (PTGS1, Ovis aries, UniProt P05979)
# GABRA1: Gamma-aminobutyric acid receptor subunit alpha-1 (GABRA1, Homo sapiens, UniProt P14867)
SMILES,target,observed,mode,method,concentration,inhibition [%]
Cn1c(CNC(=S)NCCCC[C@H](NS(=O)(=O)c2cccc(F)c2)C(=O)N[C@@H](Cc2c[nH]c3ccccc23)C(=O)NC2CCC2)n[nH]c1=S,SIRT3,enzyme activity,inhibitor,,30 µM,51
CN1CCN(CCCOc2ccc(=O)n(-c3ccc(Cl)c(Cl)c3)n2)CC1,"Transient receptor potential cation channel subfamily V member 1 (TRPV1, Homo sapiens, UniProt Q8NER1)",ligand displacement,,,1 µM,17.1
O=C(Nc1ccc(F)cc1)Nc1cccc(C(=O)Nc2ccc3[nH]ncc3c2)c1,"BDNF/NT-3 growth factors receptor (NTRK2, Homo sapiens, UniProt Q16620)",enzyme activity,inhibitor,FRET,1 µM,16.8
CC(=S)NCCCC[C@H](NC(=O)OCc1ccccc1)C(=O)N[C@@H](Cc1c[nH]c2ccccc12)C(=O)N[C@@H](CCCNC(=N)N)C(N)=O,SIRT3,enzyme activity,inhibitor,,10 µM,43
O=C(c1ccc(Cl)cc1)N(Cc1ccccc1)C1CCCCC1,"Type-2 angiotensin II receptor (AGTR2, Homo sapiens, UniProt P50052)",cell-free assay,,,10 µM,4.4
O=C(NC1CCC1)[C@H](Cc1c[nH]c2ccccc12)NC(=O)[C@H](CCCCNC(=S)NCCn1nn[nH]c1=O)NS(=O)(=O)c1cccc(F)c1,SIRT3,enzyme activity,inhibitor,,100 µM,10
CCCCC[C@H]1CC(=O)c2cc(Cl)cc(Br)c2O1,SIRT3,enzyme activity,inhibitor,fluorescence,200 µM,3.9
O=c1c(O[C@@H]2O[C@H](CO)[C@@H](O)[C@H](O)[C@H]2O)c(-c2ccc(O)cc2)oc2cc(O)cc(O)c12,PTGS1,enzyme activity,inhibitor,absorbance,50 µM,66.9
CCCCNC(=S)NCCCC[C@H](NS(=O)(=O)c1cccc(F)c1)C(=O)N[C@@H](Cc1c[nH]c2ccccc12)C(=O)NC1CCC1,SIRT3,enzyme activity,inhibitor,,1 µM,16
O=c1c(O)c(-c2ccc(O)cc2)oc2cc(O)cc(O)c12,PTGS1,enzyme activity,inhibitor,absorbance,50 µM,61.4
O=C(NC1CCC1)[C@H](Cc1c[nH]c2ccccc12)NC(=O)[C@H](CCCCNC(=S)NCc1cc(O)no1)NS(=O)(=O)c1cccc(F)c1,SIRT3,enzyme activity,inhibitor,,30 µM,6
CN(C)C1CCN(CC#Cc2nn(C3CCCC3)c3nc(NCc4ccccc4)ncc23)C1 (stereo not drawn),"Serine/threonine-protein kinase Nek2 (NEK2, Homo sapiens, UniProt P51955)",enzyme activity,inhibitor,FRET,0.1 µM,2
CCN(Cc1ccccc1C(F)(F)F)C(=O)C1CCN(S(=O)(=O)c2ccc3[nH]ncc3c2)CC1,"Androgen receptor (Ar, Rattus norvegicus, UniProt P15207)",ligand displacement,,radioligand,10 µM,11
O=C(COc1ccc2cc(C(=O)Nc3ccccc3)ccc2c1)NCc1ccc(O)c(O)c1,"Signal transducer and activator of transcription 5A, SH2 (Homo sapiens, UniProt P42229)",ligand displacement,,FP,100 µM,1
O=c1c(O)c(-c2ccc(O)cc2)oc2cc(O[C@@H]3O[C@H](CO)[C@@H](O)[C@H](O)[C@H]3O)cc(O)c12,PTGS1,enzyme activity,inhibitor,absorbance,50 µM,58.8
CCCCCC1C=Cc2cc(Cl)cc(Br)c2O1 (stereo not drawn),SIRT3,enzyme activity,inhibitor,fluorescence,200 µM,2
COc1cc(NC(C)=O)c(Cl)cc1C(=O)Nc1nccs1,GABRA1,cell-free assay,,,10 µM,-34.8
Cc1ncc([N+](=O)[O-])n1C(=NO)c1ccccc1C(F)(F)F,"Fas-activated serine/threonine kinase (Homo sapiens, UniProt Q14296)",enzyme activity,inhibitor,,10 µM,7.77
C[C@@H](NC(=O)[C@H](CCCCNC(=O)C(F)(F)F)NS(C)(=O)=O)C(=O)N[C@@H](CCCNC(=N)N)C(N)=O,SIRT3,enzyme activity,inhibitor,,100 µM,10
CCCCCC1CC(=O)c2cc([N+](=O)[O-])ccc2O1 (stereo not drawn),SIRT3,enzyme activity,inhibitor,fluorescence,200 µM,16
CCCCCCCCCCCCNC(=S)NCCCC[C@H](NS(C)(=O)=O)C(=O)N[C@H](C)C(=O)N[C@@H](CCCNC(=N)N)C(=O)O,SIRT3,enzyme activity,inhibitor,,100 µM,34
CCCC1CC(=O)c2cc(Cl)cc(Br)c2O1 (stereo not drawn),SIRT3,enzyme activity,inhibitor,fluorescence,200 µM,7
CCCCCCCCCCCCNC(=S)NCCCC[C@H](NC(=O)OCc1ccccc1)C(=O)N[C@@H](Cc1c[nH]c2ccccc12)C(=O)N[C@@H](CCCCN)C(N)=O,SIRT3,enzyme activity,inhibitor,,10 µM,21
CCCCCC1CC(=O)c2cc(F)cc(F)c2O1 (stereo not drawn),SIRT3,enzyme activity,inhibitor,fluorescence,200 µM,9.6
CC(=S)NCCCC[C@H](NC(=O)OCc1ccccc1)C(=O)N[C@@H](Cc1c[nH]c2ccccc12)C(=O)N[C@@H](CCC(=O)O)C(N)=O,SIRT3,enzyme activity,inhibitor,,10 µM,9
CC(C)C1CC(=O)c2cc(Cl)cc(Br)c2O1 (stereo not drawn),SIRT3,enzyme activity,inhibitor,fluorescence,200 µM,4.4
CCN(CC)c1ccc(C2=NNC(=O)CC2C)cc1[N+](=O)[O-] (stereo not drawn),"cGMP-inhibited 3',5'-cyclic phosphodiesterase 3B (PDE3B, Homo sapiens, UniProt Q13370)",enzyme activity,inhibitor,,0.1 µM,97
CCCCCCCCCCCCNC(=S)NCCCC[C@H](NC(=O)C1CCCCC1)C(=O)N[C@H](C)C(=O)N[C@@H](CCCNC(=N)N)C(N)=O,SIRT3,enzyme activity,inhibitor,,10 µM,41
Oc1cccc(Nc2nc(-c3ccc(F)cc3F)cs2)c1,GABRA1,cell-free assay,,,10 µM,-27.3
CCCCCC1CC(=O)c2ccc(F)cc2O1 (stereo not drawn),SIRT3,enzyme activity,inhibitor,fluorescence,200 µM,2.2
CCCCCCCCCCCCCC(=O)NCCCC[C@H](NS(C)(=O)=O)C(=O)N[C@H](C)C(=O)N[C@@H](CCCNC(=N)N)C(N)=O,SIRT3,enzyme activity,inhibitor,,10 µM,10
O=c1cc(-c2ccccc2)oc2c(Br)cc(Cl)cc12,SIRT3,enzyme activity,inhibitor,fluorescence,200 µM,12
CC(=S)NCCCC[C@H](NC(=O)OCc1ccccc1)C(=O)N[C@@H](Cc1c[nH]c2ccccc12)C(=O)N[C@@H](CCCCN)C(N)=O,SIRT3,enzyme activity,inhibitor,,10 µM,59
